Activity calls are given as the source filed them. No cut-off for these calls is given here.
Legend:
[1] = system: Mus musculus; experiment: Neurotoxicity in ip dosed CF1 albino mouse assessed as dose required to cause toxicity after 0.5 hrs by rotarod test; type: organism-based; conditions: in vivo
Outline: (§1)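 Male CF-1 mice; compounds suspended in 0.5% methylcellulose/water and injected ip at 30, 100 and 300 mg/kg. MES, scPTZ (pentylenetetrazole 85 mg/kg sc at the test time) and rotarod neurotoxicity were scored at 0.5 and 4 h. Value is the lowest dose active or toxic in half or more of the animals; signs such as ataxia or tremor were recorded.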

[2] = system: Mus musculus; experiment: Anticonvulsant activity in ip dosed CF1 albino mouse assessed as dose required to protect against maximal electroshock-induced seizures after 0.5 hrs; type: functional; outline: as §1
[3] = system: Mus musculus; experiment: Anticonvulsant activity in CF1 albino mouse assessed as protection against maximal electroshock-induced seizures at 300 mg/kg, ip after 4 hrs; type: functional, organism-based; design: dose 300 mg/kg; outline: as §1
[4] = system: Mus musculus; experiment: Anticonvulsant activity in CF1 albino mouse assessed as protection against subcutaneous pentylenetetrazole-induced seizures at 300 mg/kg, ip after 4 hrs; type: functional, organism-based; design: dose 300 mg/kg; outline: as §1
[5] = system: Mus musculus; experiment: Neurotoxicity in ip dosed CF1 albino mouse assessed as dose required to cause toxicity after 4 hrs by rotarod test; type: organism-based; conditions: in vivo; outline: as §1
[6] = system: Rattus norvegicus; experiment: Anticonvulsant activity in Sprague-Dawley rat assessed as protection against maximal electroshock-induced seizures at 30 mg/kg po after 0.25 hrs; type: functional
Outline: (§2)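 Male Sprague–Dawley rats, four per group, given 30 mg/kg orally as a 0.5% methylcellulose/water suspension. MES protection scored at 0.25, 0.5, 1, 2 and 4 h after dosing, motor impairment checked in parallel; data are the number of the four rats protected.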

[7] = system: Rattus norvegicus; experiment: Anticonvulsant activity in Sprague-Dawley rat assessed as protection against maximal electroshock-induced seizures at 30 mg/kg po after 0.5 hrs; type: functional; outline: as §2
[8] = system: Rattus norvegicus; experiment: Anticonvulsant activity in Sprague-Dawley rat assessed as protection against maximal electroshock-induced seizures at 30 mg/kg po after 1 hr; type: functional; outline: as §2
[9] = system: Rattus norvegicus; experiment: Anticonvulsant activity in Sprague-Dawley rat assessed as protection against maximal electroshock-induced seizures at 30 mg/kg po after 2 hrs; type: functional; outline: as §2
[10] = system: Rattus norvegicus; experiment: Anticonvulsant activity in Sprague-Dawley rat assessed as protection against maximal electroshock-induced seizures at 30 mg/kg po after 4 hrs; type: functional; outline: as §2
[11] = system: Rattus norvegicus; experiment: Anticonvulsant activity in Sprague-Dawley rat assessed as protection against subcutaneous pentylenetetrazole-induced seizures at 50 mg/kg po after 0.25 hrs; type: functional, organism-based; design: dose 50 mg/kg
Outline: (§3)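 Oral fixed dose of 50 mg/kg in male Sprague–Dawley rats (0.5% methylcellulose/water suspension), four rats per group. Pentylenetetrazole 70 mg/kg given sc at each test time (0.25, 0.5, 1, 2, 4 h); protection from clonic seizures counted per four rats, with motor impairment studied in parallel.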

[12] = system: Rattus norvegicus; experiment: Anticonvulsant activity in Sprague-Dawley rat assessed as protection against subcutaneous pentylenetetrazole-induced seizures at 50 mg/kg po after 0.5 hrs; type: functional; outline: as §3
[13] = system: Rattus norvegicus; experiment: Anticonvulsant activity in Sprague-Dawley rat assessed as protection against subcutaneous pentylenetetrazole-induced seizures at 50 mg/kg po after 1 hr; type: functional; outline: as §3
[14] = system: Rattus norvegicus; experiment: Anticonvulsant activity in Sprague-Dawley rat assessed as protection against subcutaneous pentylenetetrazole-induced seizures at 50 mg/kg po after 2 hrs; type: functional; outline: as §3
[15] = system: Rattus norvegicus; experiment: Anticonvulsant activity in Sprague-Dawley rat assessed as protection against subcutaneous pentylenetetrazole-induced seizures at 50 mg/kg po after 4 hrs; type: functional; outline: as §3
[16] = system: Rattus norvegicus; experiment: Anticonvulsant activity in Sprague-Dawley rat assessed as protection against pilocarpine-induced status epilepticus at 600 mg/kg, ip measured after clonus of one of the fore limbs seizure stage; type: functional, organism-based; design: dose 600 mg/kg
Outline: (§4)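 Male Sprague–Dawley rats (150–180 g) received compound ip at 600 mg/kg, then a challenge dose of pilocarpine. Seizure severity graded on the Racine scale; rats were scored as protected or not, and body weight change was taken 24 h after the first stage III seizure.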

[17] = system: Rattus norvegicus; experiment: Anticonvulsant activity in Sprague-Dawley rat assessed as protection against pilocarpine-induced status epilepticus at 600 mg/kg, ip; type: functional, organism-based; design: dose 600 mg/kg; outline: as §4
[18] = system: Rattus norvegicus; experiment: Toxicity in Sprague-Dawley rat assessed as change in body weight at 600 mg/kg, ip measured after 24 hrs of clonus of one of the fore limbs seizure stage in protected rat; type: organism-based; design: dose 600 mg/kg, route intraperitoneal; conditions: in vivo; outline: as §4
[19] = system: Rattus norvegicus; experiment: Toxicity in Sprague-Dawley rat assessed as change in body weight at 600 mg/kg, ip measured after 24 hrs of clonus of one of the fore limbs seizure stage in non-protected rat; type: organism-based; design: dose 600 mg/kg, route intraperitoneal; conditions: in vivo; outline: as §4
[20] = system: Mus musculus; experiment: Neurotoxicity in CF1 albino mouse assessed as myoclonic jerks at 100 mg/kg, ip after 4 hrs by rotarod test; type: toxicity, organism-based; design: dose 100 mg/kg, route intraperitoneal; conditions: in vivo; outline: as §1
[21] = system: Mus musculus; experiment: Anticonvulsant activity in ip dosed CF1 albino mouse assessed as dose required to protect against maximal electroshock-induced seizures after 4 hrs; type: functional; outline: as §1
[22] = system: Mus musculus; experiment: Anticonvulsant activity in CF1 albino mouse assessed as protection against subcutaneous pentylenetetrazole-induced seizures at 300 mg/kg, ip after 0.5 hrs; type: functional, organism-based; design: dose 300 mg/kg; outline: as §1
[23] = system: Mus musculus; experiment: Neurotoxicity in CF1 albino mouse at 300 mg/kg, ip after 4 hrs by rotarod test; type: toxicity, organism-based; design: dose 300 mg/kg, route intraperitoneal; conditions: in vivo; outline: as §1
[24] = system: Rattus norvegicus; experiment: Anticonvulsant activity in po dosed Sprague-Dawley rat assessed as time required to peak protection against seizures; type: functional
[25] = system: Rattus norvegicus; experiment: Anticonvulsant activity in po dosed Sprague-Dawley rat assessed as protection against maximal electroshock-induced seizures; type: functional
Outline: (§5)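 Male Sprague–Dawley rats dosed orally (0.5% methylcellulose/water suspension), groups of eight, tested at the previously estimated time of peak effect. Doses varied until at least three points lay in the 10–90% range of protection (MES, scPTZ) or minimal rotarod neurotoxicity. ED50/TD50 with 95% confidence intervals came from regression; PI = TD50/ED50.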

[26] = Neurotoxicity in po dosed Sprague-Dawley rat by rotarod test; type: toxicity, organism-based; conditions: in vivo; outline: as §5
[27] = species: Rattus norvegicus; experiment: Protection index, ratio of TD50 for Sprague-Dawley rat by rotarod test to ED50 for Sprague-Dawley rat by maximal electroshock test; type: functional; outline: as §5
[28] = system: Mus musculus; experiment: Anticonvulsant activity in CF1 albino mouse assessed as protection against electrically-induced seizure at 100 mg/kg, ip after 0.25 hrs by 6Hz psychomotor seizure test; type: functional, organism-based; design: dose 100 mg/kg
Outline: (§6)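 Male CF-1 mice, compound suspended in 0.5% methylcellulose/water, given ip at 100 mg/kg; four mice per time point (0.25, 0.5, 1, 2, 4 h). Corneal stimulation with 0.2 ms monopolar rectangular pulses at 6 Hz for 3 s from a constant-current device, mice manually restrained. A mouse counted as protected if normal exploratory behaviour resumed within 10 s; motor impairment was noted alongside.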

[29] = system: Mus musculus; experiment: Anticonvulsant activity in CF1 albino mouse assessed as protection against electrically-induced seizure at 100 mg/kg, ip after 0.5 hrs by 6Hz psychomotor seizure test; type: functional, organism-based; design: dose 100 mg/kg; outline: as §6
[30] = system: Mus musculus; experiment: Anticonvulsant activity in CF1 albino mouse assessed as protection against electrically-induced seizure at 100 mg/kg, ip after 1 hr by 6Hz psychomotor seizure test; type: functional; outline: as §6
[31] = system: Mus musculus; experiment: Anticonvulsant activity in CF1 albino mouse assessed as protection against electrically-induced seizure at 100 mg/kg, ip after 2 hrs by 6Hz psychomotor seizure test; type: functional, organism-based; design: dose 100 mg/kg; outline: as §6
[32] = system: Mus musculus; experiment: Anticonvulsant activity in CF1 albino mouse assessed as protection against electrically-induced seizure at 100 mg/kg, ip after 4 hrs by 6Hz psychomotor seizure test; type: functional; outline: as §6
[33] = Displacement of [3H]batrachotoxin from neurotoxin site 2 of voltage-gated sodium channel in rat forebrain tissue; conditions: read-out: IC50
[34] = system: Mus musculus; experiment: Anticonvulsant activity in CF1 albino mouse assessed as protection against maximal electroshock-induced seizures at 300 mg/kg, ip after 0.5 hrs; type: functional, organism-based; design: dose 300 mg/kg; outline: as §1
[35] = system: Mus musculus; experiment: Anticonvulsant activity in ip dosed CF1 albino mouse assessed as dose required to protect against subcutaneous pentylenetetrazole-induced seizures after 0.5 hrs; type: functional; outline: as §1
[36] = system: Mus musculus; experiment: Anticonvulsant activity in ip dosed CF1 albino mouse assessed as dose required to protect against subcutaneous pentylenetetrazole-induced seizures after 4 hrs; type: functional; outline: as §1
[37] = system: Mus musculus; experiment: Neurotoxicity in CF1 albino mouse at 300 mg/kg, ip after 0.5 hrs by rotarod test; type: toxicity, organism-based; design: dose 300 mg/kg, route intraperitoneal; conditions: in vivo; outline: as §1
[38] = system: Rattus norvegicus; experiment: Anticonvulsant activity in po dosed Sprague-Dawley rat assessed as protection against subcutaneous pentylenetetrazole-induced seizures; type: functional; outline: as §5
[39] = system: Mus musculus; experiment: Neurotoxicity in CF1 albino mouse assessed as unable to grasp rotarod at 300 mg/kg, ip after 4 hrs by rotarod test; type: toxicity, organism-based; design: dose 300 mg/kg, route intraperitoneal; conditions: in vivo; outline: as §1

Compound	Activity [1]	Activity [2]	Activity [3]	Activity [4]	Activity [6]	Activity [7]	Activity [8]	Activity [9]	Activity [10]	Activity [11]	Activity [12]	Activity [13]	Activity [14]	Activity [15]	Activity [16]	Activity [21]	Activity [23]	ED50 [25]	TD50 [26]	Activity [35]	also measured
O=C1CC2(CCc3ccccc3C2)C(=O)N1CN1CCN(c2ccc(F)cc2)CC1 (configuration not stated)	300 mg/kg	100 mg/kg	inactive	inactive	inactive	inactive	inactive	25%	25%	inactive	inactive	inactive	25%	25%	inactive	–	–	–	–	–	Activity [5]: 300 mg/kg; Activity [17]: inactive; Activity [18]: Non-toxic; Activity [19]: 20 g; Activity [20]: Toxic
O=C1CC2(CCc3ccccc3C2)C(=O)N1CN1CCN(c2cccc(Cl)c2)CC1 (configuration not stated)	300 mg/kg	300 mg/kg	–	inactive	inactive	inactive	25%	50%	50%	–	–	–	–	–	inactive	100 mg/kg	Non-toxic	19.6 mg/kg	> 500 mg/kg	–	Activity [22]: inactive; Time [24]: 6 h; PI [27]: 25.55; Activity [28]: inactive; Activity [29]: inactive; Activity [30]: inactive; Activity [31]: inactive; Activity ([32]; route intraperitoneal): 50%; Activity [17]: inactive; Activity [18]: Non-toxic; Activity [19]: 20.6 g; IC50 [33]: 2.45 µM
CCC1(C)CC(=O)NC1=O (configuration not stated) [ETHOSUXIMIDE]	–	–	inactive	–	–	–	–	–	–	inactive	50%	25%	25%	inactive	–	–	Non-toxic	> 500 mg/kg	> 500 mg/kg	100 mg/kg	Activity [34]: inactive; Activity [36]: 300 mg/kg; Activity [37]: Non-toxic; ED50 [38]: 167 mg/kg; PI [27]: >2.99
O=C1CC2(CCc3ccccc3C2)C(=O)N1CN1CCN(Cc2ccccc2)CC1 (configuration not stated)	–	300 mg/kg	–	inactive	–	–	–	–	–	–	–	–	–	–	–	300 mg/kg	Non-toxic	–	–	–	Activity [22]: inactive; Activity [37]: Non-toxic; Activity [28]: inactive; Activity [29]: inactive; Activity ([30]; route intraperitoneal): 25%; Activity [31]: inactive; Activity [32]: inactive
O=C1CC2(CCc3ccccc3C2)C(=O)N1CN1CCN(CCO)CC1 (configuration not stated)	–	100 mg/kg	–	inactive	25%	25%	inactive	25%	50%	–	–	–	–	–	–	100 mg/kg	Non-toxic	–	–	300 mg/kg	Activity [39]: Non-toxic
O=C1CC2(CCc3ccccc3C2)C(=O)N1CN1CCOCC1 (configuration not stated)	–	100 mg/kg	–	inactive	50%	25%	25%	25%	50%	inactive	25%	25%	25%	25%	–	300 mg/kg	Non-toxic	> 160 mg/kg	> 500 mg/kg	100 mg/kg	Activity [39]: Non-toxic; Time [24]: 0.5 h; ED50 [38]: > 150 mg/kg

Source: ChEMBL document CHEMBL1250467, “Design, synthesis, and anticonvulsant activity of new N-Mannich bases derived from spirosuccinimides and spirohydantoins” (Bioorg Med Chem, 2010)
